From ChEMBL document CHEMBL1124994, “New and versatile approaches to the synthesis of CPP-related competitive NMDA antagonists. Preliminary structure-activity relationships and pharmacological evaluation” (J Med Chem, 1990)
pIC50: −log10 of the molar value.

target: T1, Glutamate NMDA receptor (Rattus norvegicus) (UniProt P35439+Q00959+Q00960+Q00961+Q62645+Q8VHN2+Q9R1M7); settings: filed as agonist

Compound	GSTCP activity
CN[C@H](CC(=O)O)C(=O)O [N-METHYL-D-ASPARTIC ACID (NMDA)]	Agonist
N[C@@H](CCC(=O)O)C(=O)O	Agonist

target: T1, Glutamate NMDA receptor (Rattus norvegicus); assay: Binding affinity for glutamate-stimulated TCP binding site of N-methyl-D-aspartate glutamate receptor from rat brain by using [3H]TCP as radioligand; Agonist; settings: filed as agonist
Procedure, shortened: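 Rat whole brain minus cerebellum and brainstem, crude synaptic membranes stored at -70 °C; thawed, treated with 0.01% Triton X-100 in 50 mM Tris-HCl pH 7.6 at 37 °C for 30 min, washed ≥3 times. Test agents incubated with 15 mg tissue (wet weight) and [3H]TCP 1 nM in 5 mM Tris-HCl pH 8.0, 1 h, 25 °C. Filtration, scintillation counting; nonspecific binding with 100 μM (+)-SKF 10047.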

Compound	GSTCP activity
O=C(O)C1CN(CCCP(=O)(O)O)CCN1 (stereo not given)	Agonist

target: Glutamate NMDA receptor; assay: Inhibition of N-methyl-D-aspartate glutamate receptor by using [3H]CPP as a radioligand from the rat cortical membranes.; assay type: cell membranes, Membrane; settings: not given

Compound	pIC50
O=C(O)C1CN(CCP(=O)(O)O)CCN1 (stereo not given)	5.01
O=C(O)C1CN(c2cccc(P(=O)(O)O)c2)CCN1 (stereo not given)	4.08
O=C(O)C1CN(CCCP(=O)(O)O)CCN1CCCCc1ccccc1 (stereo not given)	< 4.00
O=C(O)C1CN(CCCP(=O)(O)O)CCN1CCC=C(c1ccccc1)c1ccccc1 (stereo not given)	< 4.00
O=C(O)C1CN(C(c2ccccc2)P(=O)(O)O)CCN1 (stereo not given)	5.24
O=C(O)C1CN(Cc2cccc(CP(=O)(O)O)c2)CCN1 (stereo not given)	< 4.00
O=C(O)CCCN1CCNC(C(=O)O)C1 (stereo not given)	6.07
O=C(O)C1CN(CCCP(=O)(O)O)CCN1 (stereo not given)	7.10
O=C(O)CN1CCNC(C(=O)O)C1 (stereo not given)	4.80
CP(=O)(O)CCCN1CCNC(C(=O)O)C1 (stereo not given)	6.11
O=C(O)[C@@H]1C[C@H](CP(=O)(O)O)CCN1 [SELFOTEL]	7.19
O=C(O)C1CN(CCCP(=O)(O)O)CCN1CCCCC(c1ccccc1)c1ccccc1 (stereo not given)	< 4.00
CN1CCN(CCCP(=O)(O)O)CC1C(=O)O (stereo not given)	4.32
NC(CCCCCP(=O)(O)O)C(=O)O (stereo not given) [AP-7]	6.12
O=C(O)c1ccccc1C(=O)N1CCNC(C(=O)O)C1 (stereo not given)	< 4.00
O=C(O)C1CN(CCCCP(=O)(O)O)CCN1 (stereo not given)	4.32

target: T1, Glutamate NMDA receptor (Rattus norvegicus); assay: Binding affinity for glutamate-stimulated TCP binding site of N-methyl-D-aspartate glutamate receptor from rat brain by using [3H]TCP as radioligand;Antagonist; settings: filed as antagonist
Procedure, shortened: (§1)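 Rat whole brain minus cerebellum and brain stem; crude synaptic membranes stored at -70 °C, then treated with 0.01% Triton X-100 in 50 mM Tris-HCl pH 7.6 for 30 min at 37 °C and washed three times. Incubation with 15 mg wet tissue and 1 nM [3H]TCP in 5 mM Tris-HCl pH 8.0, 1 h, 25 °C. Filtration through PEI-treated glass-fiber filters, scintillation counting. Nonspecific binding defined with 100 µM (+)-SKF 10047.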

Compound	GSTCP activity
O=C(O)CCCN1CCNC(C(=O)O)C1 (stereo not given)	Antagonist

target: T1, Glutamate NMDA receptor (Rattus norvegicus); assay: Binding affinity for glutamate-stimulated TCP binding site of N-methyl-D-aspartate glutamate receptor from rat brain by using [3H]-TCP as radioligand; ant = antagonist; settings: filed as antagonist
Procedure, shortened: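 Crude synaptic membranes from rat whole brain minus cerebellum and brainstem, stored at -70 °C, treated with 0.01% Triton X-100 in 50 mM Tris-HCl pH 7.6 at 37 °C for 30 min, then washed. Incubated with 15 mg tissue and 1 nM [3H]TCP in 5 mM Tris-HCl pH 8.0 for 1 h at 25 °C. Filtered on PEI-treated filters, counted by scintillation. Nonspecific binding: 100 µM (+)-SKF 10047.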

Compound	GSTCP activity
NC(CCCP(=O)(O)O)C(=O)O (stereo not given)	Antagonist
CP(=O)(O)CCCN1CCNC(C(=O)O)C1 (stereo not given)	Antagonist
NC(CCCCCP(=O)(O)O)C(=O)O (stereo not given) [AP-7]	Antagonist

target: T1, Glutamate NMDA receptor (Rattus norvegicus); assay: Binding affinity for glutamate-stimulated TCP binding site of N-methyl-D-aspartate glutamate receptor from rat brain by using [3H]TCP as radioligand; Antagonist; settings: filed as antagonist
Procedure, shortened: as §1

Compound	GSTCP activity
O=C(O)C1CN(CCP(=O)(O)O)CCN1 (stereo not given)	Antagonist
O=C(O)C1CN(C(c2ccccc2)P(=O)(O)O)CCN1 (stereo not given)	Antagonist
O=C(O)C1CN(CP(=O)(O)O)CCN1 (stereo not given)	Antagonist
O=C(O)CN1CCNC(C(=O)O)C1 (stereo not given)	Antagonist
O=C(O)[C@@H]1C[C@H](CP(=O)(O)O)CCN1 [SELFOTEL]	Antagonist
O=C(O)C1CN(CCCCP(=O)(O)O)CCN1 (stereo not given)	Antagonist

target: Glutamate NMDA receptor; assay: Compound was tested for inhibition of N-methyl-D-aspartate glutamate receptor by using [3H]CPP as a radioligand from the rat cortical membranes; assay type: cell membranes, Membrane; settings: not given

Compound	pIC50
O=C(O)C1CN(CP(=O)(O)O)CCN1 (stereo not given)	6.49
O=C(O)C1CN(CCCP(=O)(O)O)CCN1CCC(c1ccccc1)c1ccccc1 (stereo not given)	< 4.00
O=C(O)C1CN(c2ccccc2P(=O)(O)O)CCN1 (stereo not given)	< 4.00

target: Glutamate NMDA receptor; assay: Compound was tested for inhibition of [3H]CPP binding from N-methyl-D-aspartate glutamate receptor in the rat cortical membranes.; assay type: cell membranes, Membrane; settings: not given

Compound	pIC50
O=C(O)C1CN(C(c2ccccc2)P(=O)(O)O)CCN1 (stereo not given)	4.88
CN[C@H](CC(=O)O)C(=O)O [N-METHYL-D-ASPARTIC ACID (NMDA)]	5.34

target: Glutamate NMDA receptor; assay: Binding affinity was determined by the ability to displace [3H]-CPP from N-methyl-D-aspartate glutamate receptor of rat brain; settings: not given
Procedure, shortened: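 Radioligand displacement of [3H]CPP from rat cortical crude synaptic membranes.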

Compound	pIC50
NC(CCCP(=O)(O)O)C(=O)O (stereo not given)	6.54
